Bioassay records (PubChem)
E-sel inducer: E-selectin induction on HUVECs; HUVEC E-selectin immunofluorescence imaging; normalized: neutral wells 0, TNF-alpha wells 100; activation, % at 7.58 µM; 260,000 tested, 0.37% active;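 active = mean E-selectin-positive cell signal at least 10% of the positive control, reached in at least 60% of replicates, without over 20% cell loss; inconclusive = no rule given, readout overlaps actives, possibly toxicity-flagged; inactive = the rest, including those meeting only one limit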
Target sequence (P16581 whole entry, looked up): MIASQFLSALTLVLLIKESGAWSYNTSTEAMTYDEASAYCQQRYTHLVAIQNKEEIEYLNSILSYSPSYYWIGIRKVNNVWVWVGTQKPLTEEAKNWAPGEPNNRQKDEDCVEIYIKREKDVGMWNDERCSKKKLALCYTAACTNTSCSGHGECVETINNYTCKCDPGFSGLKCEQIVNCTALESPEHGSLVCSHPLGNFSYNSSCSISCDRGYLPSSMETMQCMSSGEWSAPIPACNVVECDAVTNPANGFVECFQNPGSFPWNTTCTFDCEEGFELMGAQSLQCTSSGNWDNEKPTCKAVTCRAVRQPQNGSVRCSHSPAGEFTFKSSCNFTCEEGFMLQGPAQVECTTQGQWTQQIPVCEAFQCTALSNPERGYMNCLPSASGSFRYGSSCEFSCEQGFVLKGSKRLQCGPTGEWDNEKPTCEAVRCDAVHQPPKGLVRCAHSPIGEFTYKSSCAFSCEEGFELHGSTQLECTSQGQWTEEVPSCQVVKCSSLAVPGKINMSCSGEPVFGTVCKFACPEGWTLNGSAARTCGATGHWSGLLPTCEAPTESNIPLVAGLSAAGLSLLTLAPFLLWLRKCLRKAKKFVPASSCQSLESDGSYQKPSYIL
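Test system: HUVEC | Signal: Immunofluorescence imaging | Read-out: Percent E-selectin-positive cells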
FGF22 binding: shifts melting point of recombinant human FGF22 | 340,000 tested, 1.5% active | recombinant FGF22 thermal shift, SYPRO orange fluorescence; percent of sucrose octasulfate shift, DMSO zero | AID 651658 | Q9HCT0 | activity (Tm shift, normalised), % at 9.99 µM;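 active = mean Tm shift, scaled 0 neutral to 100 positive control, at about 1.3% or above, every replicate too, limit read from the data; inconclusive = no clear call, values can overlap the other calls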
Statin myotox sup: suppressors of simvastatin-induced myotoxicity in C2C12 myotubes | ATP luminescence, 48 h; scaled: DMSO 0, geranylgeraniol control 100 | 330,000 tested, 0.78% active | rescue of ATP level, % at 7.49 µM;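 active = mean ATP rescue above about 67%, or every replicate alone reaching that limit, limit read from the data, passing the limit was not always enough; inconclusive = no clear call, values can overlap the other calls; inactive = mean under the limit and some replicate under it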;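 also: myotubes were challenged with 10 µM simvastatin during compound exposure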
PglD DTNB: blocks C. jejuni PglD acetyltransferase activity; 360,000 tested, 0.098% active; purified PglD enzyme, DTNB colorimetric CoA detection; inhibition, % at 12.5 µM; in the data active = inhibition above about 16%, passing the limit was not always enough; inconclusive = no clear call, values can overlap the other calls
DENV2 CPE rescue: protects cells from dengue virus 2 cytopathic effect; AID 651640; DENV2-infected cells, cytopathic effect rescue, plate reader; CPE inhibition, % at 9.99 µM; 350,000 tested, 1.7% active; in the data active = CPE inhibition above about 20%, passing the limit was not always enough; inconclusive = no clear call, values can overlap the other calls; tested in BHK-21 cells
XiGFP reactiv: reactivates the inactive X chromosome in mouse fibroblasts. XiGFP mouse fibroblasts, % GFP-positive cells imaging, 3 d; cells co-treated with 5-aza-dC sensitizer; scaled so ellipticine positive control = 100%. activation, % at 7.58 µM. 360,000 tested, 0.055% active;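 active = mean normalized replicate activation at least 10% and every replicate at or above 10%; inconclusive = only one of the two criteria met; inactive = mean below 10% and not all replicates reach 10%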
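Material: XiGFP fibroblasts, SV40-immortalized; Buffer or medium: DMEM containing 5-aza-dC; Compound dosing: single point; Times: 3 days compound exposure.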
A number is an active result; - = inactive; ? = inconclusive; . = not tested or not shown; ! = a repeat was not active. The list is not random: actives were taken first. Their share in the collection is about 3.3%.

SMILES	E-sel inducer	FGF22 binding	Statin myotox sup	PglD DTNB	DENV2 CPE rescue	XiGFP reactiv
Cc1ccc(S(=O)(=O)N2c3ccc(S(N)(=O)=O)cc3CC2C)cc1 (configuration not stated)	.	44	-	-	-	-
C[C@@H]1CN([C@H](C)CO)S(=O)(=O)c2ccc(-c3ccccc3)cc2O[C@@H]1CN(C)C(=O)C1CCC1	-	.	-	.	.	-
CCCC(=O)Nc1ccc2c(c1)C(=O)N(C)[C@H]1CC[C@@H](CC(=O)NCCc3ccccc3)O[C@@H]1CO2	-	.	-	.	.	-
C[C@@H]1CCCCO[C@H](CN(C)C(=O)NC2CCCCC2)[C@H](C)CN([C@H](C)CO)C(=O)c2cc(NC(=O)C3CCCCC3)ccc2O1	-	-	-	-	-	-
C=CCn1c(SCC(=O)NC2CCCC2)nc2scc(-c3ccco3)c2c1=O	.	.	116	-	.	.
O=C(C[C@H]1C[C@H]2c3cc(NC(=O)c4ccc5c(c4)OCO5)ccc3O[C@H]2[C@H](CO)O1)NCC(F)(F)F	-	-	-	-	-	-
Cc1ccc(S(=O)(=O)Nc2ccc3c(c2)C(=O)N([C@@H](C)CO)C[C@@H](C)[C@H](CN(C)Cc2ccncc2)OCCCC[C@@H](C)O3)cc1	.	-	.	-	-	-
C[C@H](CO)N1C[C@H](C)[C@H](CN(C)C(=O)Nc2ccc(F)cc2)OCc2ccccc2-c2c(n(C)c3ccccc23)C1=O	-	-	-	-	73!	-
Cc1ccccc1-c1ccc([C@H]2[C@H](CO)N3C(=O)CN(C(=O)c4ccc(F)cc4)C[C@@H]23)cc1	-	.	.	.	-	-
N#CC1=C(SCC(=O)NC23CC4CC(CC(C4)C2)C3)NC(=O)C(C#N)C12CCCCC2 (configuration not stated)	.	1.9	-	-	-	.
CCCNC(=O)C[C@H]1CC[C@H]2[C@H](COc3ccc(NS(=O)(=O)c4ccccc4C)cc3C(=O)N2C)O1	-	.	-	-	-	-
COc1ccc2c3c([nH]c2c1)[C@@H](CO)N(C(=O)CN(C)C)CC31CN(C(=O)c2ccncc2)C1	-	-	.	.	-	-
N#C[C@@H]1[C@H](c2ccc(-c3cccc(F)c3)cc2)[C@H](CO)N1C(=O)NC1CCCCC1	-	.	.	.	-	-
CN(C(=O)c1ccc(N2CCCCC2)c([N+](=O)[O-])c1)C1CCS(=O)(=O)C1 (configuration not stated)	-	-	108.2	-	-	-
Brc1ccc(-c2nc3ccccc3s2)s1	.	.	-	-	.	.
CN1c2ccc(-c3ccccc3)cc2[C@@H]2[C@@H](CCN2C(=O)Nc2ccccc2F)[C@@H]1CO	-	-	-	-	-	-
CC(C)Cn1cnc2c1c(=O)n(CC(=O)N(C)C)c(=O)n2Cc1ccccc1	.	44	.	.	-	-
COC1=C(Nc2ccccc2OC)C(=O)c2ccccc2C1=O	-	-	.	-	-	-
COc1ccccc1N1CCN(C(=O)CN2C(=O)c3ccccc3C2=O)CC1	.	-	.	.	-	-
COc1cccc2cccc(/C=N/n3cnnc3)c12	.	43	-	.	-	-
O=C(COc1ccc2ccccc2c1)NNC(=O)Cc1cccc2ccccc12	.	.	114	-	.	.
COc1cccc(-c2ccc(C3[C@@H]4CN(C(=O)Nc5ccccc5F)C[C@H]3N4)cc2)c1 (some centres not stated)	-	-	.	.	32.1!	-
CCOC(=O)C1(Cc2ccccc2)CCN(Cc2csc(C(C)=O)c2)CC1	-	44	-	-	-	-
O=C(c1ccc(F)cc1)N1CC(=O)N2[C@H](CO)[C@H](c3ccc(C#CC4CCCCC4)cc3)[C@@H]2C1	-	.	.	.	-	-
COc1ccccc1-c1ccccc1[C@@H]1[C@@H](C#N)N(C(=O)C2CC2)[C@H]1CO	-	-	.	.	-	-
SMILES	E-sel inducer	FGF22 binding	Statin myotox sup	PglD DTNB	DENV2 CPE rescue	XiGFP reactiv
O=C1c2ccccc2C(=O)C1c1ccncc1	.	.	?	-	.	.
Cc1ccc(C(=O)OCC(=O)N2C(C)CCCC2C)cc1S(=O)(=O)N1CCOCC1 (configuration not stated)	-	-	-	-	25.1	-
C[C@@H]1CCCCO[C@H](CN(C)C(=O)Nc2ccc3c(c2)OCO3)[C@H](C)CN([C@@H](C)CO)C(=O)c2cc(NS(=O)(=O)c3ccc(F)cc3)ccc2O1	-	-	92	-	-	-
C[C@H]1CCCCO[C@@H](CN(C)Cc2ccc(C(=O)O)cc2)[C@@H](C)CN([C@@H](C)CO)C(=O)c2cc(NC(=O)c3ccccc3)ccc2O1	-	-	.	-	-	-
CCOC(=O)C1=CCN(S(=O)(=O)c2ccc(Cl)cc2)C1c1cccc(Cl)c1 (configuration not stated)	-	-	.	.	-	-
CCCCCn1c(=O)c(C(=O)c2ccccc2)nc2ccccc21	.	.	121	-	.	.
O=C(CSc1ncn[nH]1)NCCc1ccccc1	.	.	-	-	.	.
Cc1noc(NS(=O)(=O)c2ccc(NC(=O)/C=C/c3ccc(C(C)C)cc3)cc2)c1C	-	1.4	.	-	-	-
CCOc1cccc(-c2c(C(=O)N/N=C/c3ccc(Br)cc3)nnn2-c2nonc2N)c1	.	-	-	-	47	-
CCCCCC(=O)N1C[C@H](n2cc(COC(=O)c3ccccc3)nn2)[C@@H](O)C[C@@H]1c1ccc(Cl)cc1	.	-	-	-	53	-
CO[C@H]1CN(C)C(=O)c2cc(NC(=O)c3cccc(F)c3)ccc2OC[C@H](C)N(C(C)=O)C[C@@H]1C	-	.	-	.	.	-
C[C@H]1CN([C@@H](C)CO)C(=O)c2cccc(NC(=O)C3CCCCC3)c2O[C@H]1CN(C)S(=O)(=O)c1ccc(Cl)cc1	-	.	-	.	.	-
Cc1cc(C)nc(SCc2n[nH]c(=S)n2C)n1	.	.	91.9	-	.	.
O=S(=O)(NCc1cccnc1)c1ccc(Cl)c2ccccc12	27	-	-	-	-	-
CC(/C=N\N1CCN(Cc2ccc(C)cc2)CC1)=C\c1ccccc1	.	44	.	.	-	-
C[C@H]1CN([C@@H](C)CO)C(=O)Cc2cc(NS(=O)(=O)c3ccc(Cl)cc3)ccc2O[C@H]1CN(C)S(=O)(=O)c1ccc(F)cc1	-	-	-	-	-	-
CCOC(=O)c1ccc(NC(=O)C2=C(C)Nc3nc(CCCO)nn3C2c2cccc(C)c2)cc1 (configuration not stated)	.	-	-	-	73	-
CC(C)(C)OC(=O)C[C@H]1C/C=C\C[C@H](CC(=O)N[C@@H](CO)Cc2ccccc2)C(=O)N[C@H](C(C)(C)C)COC1=O	-	-	-	-	63	-
O=C(NC1CCCC1)[C@@H]1[C@@H](CO)[C@@H]2Cn3c(ccc(-c4ccncc4)c3=O)[C@@H]2N1CC1CC1	-	-	-	-	-	-
COc1ccc(S(=O)(=O)N(C)C[C@@H]2OCCCC[C@H](C)Oc3ccc(NC(=O)Cc4ccccc4)cc3C(=O)N([C@H](C)CO)C[C@H]2C)cc1	-	-	.	-	-	-
Cc1cccc(-n2ncc(C#N)c2N)c1	.	.	-	-	.	.
O=C(Cn1cnc2ccccc21)N/N=C/c1cccnc1	.	43	.	.	-	-
CC(=O)N1[C@H](C)C=C[C@]1(Cc1ccccc1)C(=O)O	-	-	-	-	.	-
